# High-throughput results deposited in PubChem BioAssay by several laboratories.
# UCH37 inh = human UCH37 deubiquitinating enzyme inhibition; Q9Y5K5; purified proteasome/UCH37, Ub-AMC cleavage fluorescence; inhibition, % (concentration not given with the values); 330,000 compounds, 0.33% hits;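 active = mean inhibition over replicate wells above about 20%, limit read from the data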;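 note: 0% = compound-free wells with enzyme and 100% = wells lacking proteasome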
#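 Signal – fluorescence, ex 355 nm, em 460 nm · System – Proteasome-bound UCH37 · Input – 0.15 nM proteasome as dispensed · Timing – 30 min preincubation with enzyme, 25 min cleavage at room temperature · Read-out basis – percent inhibition of cleavage signal versus uninhibited and no-proteasome wells · Medium – Tris-HCl pH 7.4 with ATP-MgCl2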
# GRIN3A LBD mod = modulators (binders) of human NR3A ligand-binding domain; NR3A LBD differential scanning fluorimetry, Tm shift; 0% = protein alone, 100% = glycine-bound protein; Tm shift relative to glycine control, % at 25 µM; 340,000 compounds, 2.5% hits;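 active = melting temperature shift of at least 10% of the positive control shift, at one fixed dose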
# PAFAH1B2 inh = PAFAH1B2 (human) inhibition; P68402; recombinant PAFAH1B2, FP-rhodamine activity probe, fluorescence polarization; inhibition, % at 3.39 µM; 340,000 compounds, 1.2% hits; AID 492953;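 active = inhibition above the mean of all tested compounds plus 3 SD, cut at about 24% in these data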;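 note: 0% = enzyme with DMSO and 100% = wells lacking PAFAH1B2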
# Target sequence (P68402 whole entry, looked up): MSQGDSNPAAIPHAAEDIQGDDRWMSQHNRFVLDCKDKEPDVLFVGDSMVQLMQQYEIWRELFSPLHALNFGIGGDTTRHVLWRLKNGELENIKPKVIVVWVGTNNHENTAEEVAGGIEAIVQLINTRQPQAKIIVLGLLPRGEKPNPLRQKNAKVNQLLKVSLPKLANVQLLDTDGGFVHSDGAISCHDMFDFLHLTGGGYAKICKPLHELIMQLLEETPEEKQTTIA
# PAFAH2 inh = PAFAH2 (human) inhibition | Q99487 | recombinant PAFAH2, FP-rhodamine activity probe, fluorescence polarization | inhibition, % at 3.39 µM | 340,000 compounds, 0.99% hits | AID 492956;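 active = inhibition above the mean over all tested compounds plus 3 SD, cut at about 30% in these data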;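 note: inhibitors block probe labeling of enzyme so polarization drops; 0% = enzyme with DMSO and 100% = wells lacking PAFAH2 protein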
# PAFAH1B3 inh = PAFAH1B3 (human) inhibition | Q15102 | recombinant PAFAH1B3, FP-rhodamine probe, fluorescence polarization | inhibition, % at 3.39 µM | 340,000 compounds, 0.28% hits;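 active = inhibition above the screen-wide average of all tested compounds plus 3 SD, cut at about 25% in these data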;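 note: 0% = enzyme with DMSO only and 100% = wells lacking PAFAH1B3 protein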
# Target sequence (Q15102 whole entry, looked up): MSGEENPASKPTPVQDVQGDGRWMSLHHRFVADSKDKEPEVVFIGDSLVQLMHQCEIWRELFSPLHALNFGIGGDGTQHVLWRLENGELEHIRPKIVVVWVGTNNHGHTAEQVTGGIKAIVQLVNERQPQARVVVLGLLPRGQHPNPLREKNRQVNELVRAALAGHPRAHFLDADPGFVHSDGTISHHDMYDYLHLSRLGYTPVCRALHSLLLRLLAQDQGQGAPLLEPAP
# pPAFAH FP inh = inhibitors of human plasma PAF acetylhydrolase (pPAFAH); recombinant pPAFAH, FP-rhodamine probe fluorescence polarization; AID 463082; 330,000 compounds, 1.5% hits; Q13093; inhibition, % at 3.39 µM;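 active = inhibition above the mean inhibition across the screen plus 3 SD, cut at about 25% in these data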;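 note: inhibitors block binding of the rhodamine activity-based probe so polarization drops; 0% = enzyme with DMSO and 100% = wells lacking pPAFAH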
# Active calls of the source: *; nt = no result shown. An excerpt weighted towards active compounds, which were near 4.8% of everything screened.
SMILES,UCH37 inh,GRIN3A LBD mod,PAFAH1B2 inh,PAFAH2 inh,PAFAH1B3 inh,pPAFAH FP inh
CCOc1ccc(N2C(=O)/C(=C\c3ccc(O)c(OC)c3)S(=O)(=O)C2c2cccc([N+](=O)[O-])c2)cc1 (stereo not given),5,10*,13,2,14,-6
Oc1cccc(C=NNc2nn3cnnc3c3ccccc23)c1,8,nt,nt,nt,nt,nt
CCCCCOC(=O)C1=C(C)NC(=O)NC1c1ccc2c(c1)OCO2 (stereo not given),2,-1,9,8,2,5
Cc1cccc(C)c1OCc1nc2ccccc2c(=O)n1/N=C/c1c[nH]c2ccccc12,nt,31*,-7,-42,-5,-19
CC(=O)N1CCC(=NNc2ccc(S(N)(=O)=O)cc2[N+](=O)[O-])CC1,7,-1,2,-1,5,-1
N#C/C(=C/c1ccc(-c2cccc([N+](=O)[O-])c2)o1)C(=O)Nc1nc(-c2cccs2)cs1,11,23*,-4,0,0,nt
Cc1ccc(/C=N/NC(=O)c2c[nH]c3ccccc23)o1,nt,17*,4,3,10,1
CS(=O)(=O)c1ccc(Cl)c(NC(=O)COC(=O)c2cccc(C#N)c2)c1,6,-2,7,1,8,0
CCN(CC(=O)Nc1sc2c(c1C#N)CCC(C)C2)Cc1nc2ccccc2c(=O)[nH]1 (stereo not given),-3,-12,27*,7,2,4
NS(=O)(=O)c1ccc(N/N=C/c2ccccc2Br)cc1,nt,14*,2,-4,8,16
COc1cccc(C=NNc2ccccc2C(=O)O)c1O,17,nt,nt,nt,nt,nt
COc1cc(C=NN(C)S(=O)(=O)c2ccc(C)cc2)cc([N+](=O)[O-])c1O,10,nt,nt,nt,nt,nt
Oc1ccccc1-c1cc(C(F)(F)C(F)F)nc(-c2ccccc2)n1,0,14*,1,4,12,5
CCOC(=O)Cc1csc(NC(=O)Nc2cccc(OC)c2)n1,3,14*,-2,-3,4,2
CCC(C)(C)NC(=O)C1CCC(CNS(=O)(=O)c2cccc3nsnc23)CC1 (stereo not given),6,2,0,-11,2,2
Cc1ccc(C(=O)Nc2nnc(CC(=O)NN=Cc3ccc(O)c(O)c3)s2)cc1,-1,nt,nt,nt,nt,nt
CCOc1ccc(OCc2ccc(C(=O)NN=Cc3ccc[nH]3)cc2)cc1,-7,19*,4,1,6,4
Cc1cccc(/C=N/NC(=O)c2ccc(NC(=O)c3cccc(Cl)c3)cc2)n1,nt,15*,-6,-6,5,-10
CC1CCN(Cc2c(C(=O)NN=Cc3ccc(C(F)(F)F)cc3)nnn2-c2nonc2N)CC1,1,nt,nt,nt,nt,nt
CN1CCN(c2ccc(S(=O)(=O)N3CCCCC3)cc2NC(=O)/C=C/c2ccc(Cl)c([N+](=O)[O-])c2)CC1,7,-6,-2,1,3,5
CCOC(=O)c1ccccc1NC(=O)COC(=O)CC1CCCCC1,4,1,-1,1,2,2
Cc1ccc(-n2c(SCC(=O)NN=Cc3ccccc3C(=O)O)nnc2-c2ccccc2)cc1,0,nt,nt,nt,nt,nt
Cc1ccc(NC(=O)COc2coc(CN3CCc4ccccc4C3)cc2=O)c(C)c1,1,6,9,4,8,25*
N#CC(C#N)=C(Nc1ccc(F)cc1)SCc1cccc(Br)c1,2,25*,-1,9,1,12
COc1ccc(Oc2cn[nH]c2-c2ccc(O)cc2O)cc1,0,15*,-1,3,12,9
SMILES,UCH37 inh,GRIN3A LBD mod,PAFAH1B2 inh,PAFAH2 inh,PAFAH1B3 inh,pPAFAH FP inh
O=C(Nc1cccc(Cl)c1)c1nc[nH]c1C(=O)NCCCNC(=O)c1[nH]cnc1C(=O)Nc1cccc(Cl)c1,nt,23*,1,-3,-2,0
C=C1CCC[C@]2(C)C[C@H]3OC(=O)C(CNCC(C)C)[C@H]3CC12 (stereo not given in full),21*,-3,8,11,4,4
Cc1cccc(NC(=O)COC(=O)Cc2cccs2)c1C,-3,0,1,8,12,25*
O=C(CNS(=O)(=O)c1ccc(Br)s1)N1CCN(c2ncccn2)CC1,0,-1,25*,12,4,nt
Cc1ccc2[nH]c(C)c(/C=C/c3cc[n+](C)cc3)c2c1,22*,2,2,2,6,nt
CC(C)(C)C(=O)C=c1sc(=Cc2ccc(-c3ccc([N+](=O)[O-])cc3)o2)c(=O)n1CC(=O)NC(N)=O,11,nt,nt,nt,nt,nt
O=C(COC(=O)c1cc(S(=O)(=O)N2CCOCC2)ccc1F)Nc1ccc2c(c1)OCO2,1,2,-1,3,0,8
Cc1ccc2nc(-c3cccc(Br)c3)cc(C(=O)NC3CC3)c2c1,-2,13*,2,-8,-6,-2
O=C(/C(=C/c1ccc(Cl)cc1)c1nc2ccccc2[nH]1)c1ccccc1,0,26*,-15,-33,-22,-4
CS(=O)(=O)NCCCCNc1ccc(C(F)(F)F)cc1[N+](=O)[O-],5,3,4,-1,5,26*
C=CCN1C(=O)c2ccc(C(=O)OCC(=O)Nc3ccc(S(N)(=O)=O)cc3)cc2C1=O,0,17*,-1,2,5,-3
Oc1cccc(Nc2nc(-c3ccccc3Cl)nc3ccccc23)c1,nt,17*,-2,-3,-1,8
O=C(N/N=C/C1C(c2ccccc2)C1(Cl)Cl)c1cccc(Cl)c1 (stereo not given),nt,-5,29*,-8,2,2
c1ccc(CNc2ccc(CNc3ncn[nH]3)cc2)cc1,3,-1,6,-4,5,1
Cc1cccc(C(=O)Oc2c(Br)cc(Br)cc2C=NNC(=O)c2ccncc2)c1,1,nt,nt,nt,nt,nt
O=C(CSc1nc2ccccc2n1CCc1ccccc1)c1ccc(O)c(O)c1,4,3,28*,55*,25,nt
NC(=O)COC(=O)c1sc2ccccc2c1Cl,4,0,6,5,5,0
COc1ccc(C)cc1NC(=O)CN1CCN(S(=O)(=O)c2ccc(Br)cc2)CC1,1,1,28*,2,-3,-4
O=c1c2ccccc2nc(COc2ccccc2)n1N=Cc1cc([N+](=O)[O-])ccc1O,5,nt,nt,nt,nt,nt
CCOC(=O)/C(C#N)=C/c1cc(C)n(-c2ccc(C)cc2)c1C,-1,1,-1,-5,6,26*
Cc1c(Br)c(O)c(Br)c(O)c1/C=N/n1c(-c2ccccc2)n[nH]c1=S,nt,nt,14,22,35*,14
Oc1ccc2c(c1)oc1cc(O)ccc12,-7,18*,13,3,8,5
CC(Oc1ccccc1)c1ccnc2nc(N=CN(C)C)nn12 (stereo not given),-98,nt,nt,nt,nt,nt
Cc1cccc(C(=O)NN=Cc2ccccn2)c1,0,nt,nt,nt,nt,nt
CCN(Cc1ccccc1)c1ccc(/C=N/N=C(N)N)cc1,nt,6,25*,5,7,7
CC(Cc1ccccc1)N/C=C1/CC(=O)NC1=O (stereo not given),3,14*,8,-4,4,2
